# Results collected from several papers.
# Compare with care: the assays were run in different laboratories.
# UCHL1: Ubiquitin carboxyl-terminal hydrolase isozyme L1 (UCHL1, Homo sapiens, UniProt P09936)
# PRKCE: Protein kinase C epsilon type (PRKCE, Homo sapiens, UniProt Q02156)
# PTGIR: Prostacyclin receptor (PTGIR, Homo sapiens, UniProt P43119)
SMILES,target,observed,action,technique,concentration,inhibition
N=C(N)c1ccc2cc(OC(=O)c3ccc(N=C(N)N)cc3)ccc2c1,UCHL1,enzyme activity,inhibitor,,10 µM,0%
CC(C)C[C@H](NC(=O)[C@H](Cc1ccccc1)NC(=O)c1cnccn1)B(O)O,"Lysosomal protective protein (CTSA, Homo sapiens, UniProt P10619)",cell-free assay,inhibitor,,33 µM,32.4%
CCOC(=O)c1ccc(OC(=O)CCCCCNC(=N)N)cc1,UCHL1,enzyme activity,inhibitor,,10 µM,5%
CC(C)=CCC[C@]1(C)C=Cc2c(O)c3c(c(CC=C(C)C)c2O1)O[C@]12C(=C[C@@H]4C[C@H]1C(C)(C)O[C@@]2(C/C=C(/C)C(=O)O)C4=O)C3=O,"Histone-lysine N-methyltransferase SETD7 (SETD7, Homo sapiens, UniProt Q8WTS6)",cell-free assay,,,10 µM,-5%
C#Cc1n[nH]c2c(-c3cn(C(C)c4ccccn4)c(=O)[nH]c3=O)cc(F)cc12 (stereo not shown),PRKCE,enzyme activity,inhibitor,,1 µM,3.8%
CN1CCN(c2nc(N)c3ccccc3n2)CC1,"Neuronal acetylcholine receptor subunit alpha-7 (CHRNA7, Homo sapiens, UniProt P36544)",ligand displacement,,radioligand,0.1 µM,31.9%
CN(C)C(=O)COC(=O)Cc1ccc(OC(=O)c2ccc(NC(=N)N)cc2)cc1,UCHL1,enzyme activity,inhibitor,,10 µM,7%
O=C(Nc1cccnn1)N1CCN([C@@H]2CCOc3cc(C(F)(F)F)ccc32)CC1,PTGIR,cell-free assay,,,20 µM,-15%
C#Cc1n[nH]c2c(-c3cn([C@@H](C)c4ccccc4)c(=O)[nH]c3=O)cc(F)cc12,PRKCE,enzyme activity,inhibitor,,0.1 µM,7.2%
COc1ccc(S(=O)(=O)N(CC(=O)NO)CC(C)C)cc1,"72 kDa type IV collagenase (MMP2, Homo sapiens, UniProt P08253)",enzyme activity,inhibitor,,0.1 µM,71%
Cn1cc(-c2cccc(N3CCc4c(sc5c4CC(C)(C)C5)C3=O)c2CO)cc(Nc2ccncn2)c1=O,"G protein-coupled receptor kinase 6 (GRK6, Homo sapiens, UniProt P43250)",enzyme activity,inhibitor,,1 µM,-1%
COc1cc(Nc2ncc(F)c(Nc3ccc4c(n3)NC(=O)C(C)(C)O4)n2)cc(OC)c1OC,"Epithelial discoidin domain-containing receptor 1 (DDR1, Homo sapiens, UniProt Q08345)",binding,,competition with immobilised ligand,10 µM,100%
Cc1ncc(C)n2nc(/C=C/c3nc(N4CCCC4)cc(N4CCOCC4)n3)nc12,PTGIR,cell-free assay,,,10 µM,22%
c1ccc(C(NCCNC(c2ccccc2)c2ccccc2)c2ccccc2)cc1,"Coagulation factor X (F10, Homo sapiens, UniProt P00742)",enzyme activity,inhibitor,,10 µM,-9%
Cn1cc(-c2cc(F)cc(N3CCn4c(cc5c4CCCC5)C3=O)c2CO)cc(Nc2ccc(N3CCN(C4COC4)CC3)cn2)c1=O,"G protein-coupled receptor kinase 5 (GRK5, Homo sapiens, UniProt P34947)",enzyme activity,inhibitor,,0.1 µM,4%
CCN(CC)CCCC[C@H](NC(=O)[C@H](CC(C)C)NC(=O)[C@H](C)NC(=O)[C@H](Cc1ccccc1)NC(=O)c1ccc(C(C)(C)C)cc1)C(=O)N[C@@H](CO)C(=O)OC,"Beta-2 adrenergic receptor (ADRB2, Homo sapiens, UniProt P07550)",ligand displacement,,radioligand,10 µM,-1%
